In ChEMBL document CHEMBL3751667, “Carbamate substituted 2-amino-4,6-diphenylpyrimidines as adenosine receptor antagonists” (Bioorg Med Chem Lett, 2016):
In brackets after ≈: the same amount, converted by molar mass. Activity calls are given as the source filed them. The rule behind the calls is not given here.

Assays:
Adenosine receptor A1 = molecular target: T1, Adenosine receptor A1 (Rattus norvegicus, UniProt P25099); test: Displacement of [3H]DPCPX from adenosine A1 receptor in Sprague-Dawley rat whole brain after 1 hr by scintillation counting
T1 sequence (P25099 whole entry): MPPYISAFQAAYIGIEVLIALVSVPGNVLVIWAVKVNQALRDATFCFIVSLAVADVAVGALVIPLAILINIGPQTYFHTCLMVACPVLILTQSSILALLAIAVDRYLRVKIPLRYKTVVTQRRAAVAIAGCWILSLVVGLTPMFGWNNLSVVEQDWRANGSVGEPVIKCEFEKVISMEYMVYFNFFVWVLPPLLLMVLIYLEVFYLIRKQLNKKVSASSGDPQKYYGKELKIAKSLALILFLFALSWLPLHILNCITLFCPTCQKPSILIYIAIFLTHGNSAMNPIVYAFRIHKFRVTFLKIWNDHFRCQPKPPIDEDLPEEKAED

Adenosine receptor A2a = Adenosine receptor A2a (Rattus norvegicus, UniProt P30543); test: Displacement of [3H]NECA from adenosine A2A receptor in Sprague-Dawley rat striatal membrane after 1 hr by scintillation counting; set-up: species or system Striatum
Chain of Adenosine receptor A2a (P30543 whole entry): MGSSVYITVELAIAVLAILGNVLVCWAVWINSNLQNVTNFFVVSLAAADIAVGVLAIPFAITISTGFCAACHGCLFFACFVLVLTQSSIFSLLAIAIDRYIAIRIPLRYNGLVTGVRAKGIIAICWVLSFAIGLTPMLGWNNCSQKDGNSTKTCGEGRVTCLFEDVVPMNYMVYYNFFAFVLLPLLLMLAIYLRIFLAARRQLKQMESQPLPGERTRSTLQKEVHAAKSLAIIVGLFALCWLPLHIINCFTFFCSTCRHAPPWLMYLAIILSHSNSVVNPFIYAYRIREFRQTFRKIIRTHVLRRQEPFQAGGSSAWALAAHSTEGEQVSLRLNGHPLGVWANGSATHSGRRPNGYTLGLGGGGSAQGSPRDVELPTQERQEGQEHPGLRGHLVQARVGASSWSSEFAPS

Rattus norvegicus [1] = species on record: Rattus norvegicus; test: Selectivity ratio of Ki for adenosine A2A receptor in Sprague-Dawley rat striatal membrane to Ki for adenosine A1 receptor in Sprague-Dawley rat whole brain
Summary of the method: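 Index calculated as A2A Ki divided by A1 Ki. Both Ki values come from radioligand binding assays and are given as the mean ± SEM of duplicate determinations.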

Rattus norvegicus [2] = test: Reversal of haloperidol-induced catalepsy in Sprague-Dawley rat at 0.4 to 2 mg/kg, ip after 60 mins relative to control; type: functional, organism-based
Summary of the method: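 Sprague–Dawley rats, drug naïve, three groups; all given haloperidol 5.0 mg/kg i.p. to induce catalepsy. Thirty minutes later: DMSO (control) or test compound at 0.4 or 2 mg/kg. Catalepsy scored by standard bar test 60 minutes after first injection; compared with haloperidol + vehicle group by one-way ANOVA and Dunnett's post test.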

[3] = n-octanol-potassium phosphate buffer partition coefficient, log D of the compound at pH 7.4 by shake flask method; type: physicochemical
Summary of the method: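 Shake flask method; hydrophilic phase potassium phosphate buffer pH 7.4, hydrophobic phase n-octanol.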

[4] = Solubility of the compound at 4.5 mg after 24 hrs by HPLC analysis; type: physicochemical
Summary of the method: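 Water solubility: excess compound shaken in water at 37 °C.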

| Structure (SMILES) | Ki (Adenosine receptor A1) [nM] | Ki (Adenosine receptor A2a) [nM] | Ratio Ki (Rattus norvegicus [1]) | Activity (Rattus norvegicus [2]) | logD [3] | solubility at 24 h [4] [µM] |
| --- | --- | --- | --- | --- | --- | --- |
| Nc1nc(-c2ccccc2)cc(-c2cccc(OC(=O)N3CCCC3)c2)n1 | 0.835 | 24.8 | 30 |  |  |  |
| CN(C(=O)Oc1cccc(-c2cc(-c3ccccc3)nc(N)n2)c1)c1ccccc1 | 1.07 | 39.9 | 37 |  |  |  |
| Nc1nc(-c2ccccc2)cc(-c2cccc(OC(=O)N(c3ccccc3)c3ccccc3)c2)n1 | 10.7 | 451 | 42 |  |  |  |
| Nc1nc(-c2ccccc2)cc(-c2cccc(OC(=O)N3CCCCC3)c2)n1 | 1.95 | 8.94 | 4.6 |  |  |  |
| CC(C)N(C(=O)Oc1cccc(-c2cc(-c3ccccc3)nc(N)n2)c1)C(C)C | 0.175 | 12.1 | 69 |  |  |  |
| CN1CCN(C(=O)Oc2cccc(-c3cc(-c4ccccc4)nc(N)n3)c2)CC1 | 2.04 | 1.58 | 0.8 | inactive | 4.03 | 0.22 (≈ 0.0857 µg/mL) |
| CCN(CC)C(=O)Oc1cccc(-c2cc(-c3ccccc3)nc(N)n2)c1 | 0.468 | 22.8 | 49 |  |  |  |
| Nc1nc(-c2ccccc2)cc(-c2cccc(OC(=O)N3CCOCC3)c2)n1 | 2.65 | 3.5 | 1.3 | Active |  |  |
| CN(C)C(=O)Oc1cccc(-c2cc(-c3ccccc3)nc(N)n2)c1 | 2.06 | 51.9 | 25 |  |  |  |
